Results reported in ChEMBL document CHEMBL2311369, “Synthesis and anticonvulsant activity of new phenytoin derivatives” (Eur J Med Chem, 2013).

Tests used:
[1] = test system: Mus musculus; experiment: Neurotoxicity in albino mouse assessed as neurological deficit at 100 mg/kg, ip measured after 1 hr for period of 300 seconds by rotarod test; type: toxicity, organism-based; design: dose 100 mg/kg, route intraperitoneal; details: in vivo
In short: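 Rotarod at 6 rpm with a 3 cm rod. Male albino mice get two training sessions of 10 and 15 min first. Compound given i.p. at 100 mg/kg in 1% Tween 80, groups of six; vehicle-treated controls. Mice are retested 1 h later. Result is % of mice unable to stay on the rod for 300 s.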

[2] = test system: Mus musculus; experiment: Anticonvulsant activity in albino mouse assessed as protection against subcutaneous metrazol-induced seizures at 100 mg/kg, po administered 60 mins prior challenge measured over 20 mins; type: functional
In short: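 Adult albino mice (20–25 g, both sexes), groups of six, dosed orally with 100 mg/kg; a separate group of six serves as control. Pentylenetetrazole 85 mg/kg given s.c. 60 min after dosing. Each mouse is watched alone for 20 min for tonic-clonic convulsions lasting at least 5 s. Mice without generalized convulsions count as protected; result is % protection.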

[3] = test system: Mus musculus; experiment: Anticonvulsant activity in albino mouse assessed as protection against maximal electroshock-induced seizures measuring mean convulsion threshold at 100 mg/kg, po after 60 mins; type: functional
In short: (§1)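 Adult albino mice (20–25 g, both sexes), groups of six, dosed orally with compound suspended in 1% Tween 80; vehicle controls. 60 min later, ear-electrode current ramped from 1 mA in 0.1 mA/0.2 s steps at 50 Hz until tonic hind-limb extension. Read-out is mean maximal tolerated current (mA), reported as mean ± S.E. of 5–6 animals. One-way ANOVA with Tukey post test versus control.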

[4] = test system: Mus musculus; experiment: Anticonvulsant activity in albino mouse assessed as protection against maximal electroshock-induced seizures measuring mean convulsion threshold at 30 mg/kg, po after 60 mins; type: functional; in short: as §1

Row | Structure (SMILES) | Activity [1] [%] | Activity [2] [%] | Activity [3] [mA] | Activity [4] [mA]
1 | COc1ccc(-n2c(S)nnc2CN2C(=O)NC(c3ccccc3)(c3ccccc3)C2=O)cc1 | 50 | 40 | 6.6 | 
2 | O=C1NC(c2ccccc2)(c2ccccc2)C(=O)N1Cc1nnc(S)n1-c1ccc(Cl)cc1 |  | 40 | 6.2 | 
3 | O=C1NC(c2ccccc2)(c2ccccc2)C(=O)N1Cc1nnc(S)n1-c1ccccc1 | 33.33 | 40 | 6.6 | 
4 | CCNC(=S)NNC(=O)CN1C(=O)NC(c2ccccc2)(c2ccccc2)C1=O |  | 40 | 5.2 | 
5 | O=C1NC(=O)C(c2ccccc2)(c2ccccc2)N1 [PHENYTOIN] |  | 80 | 7.25 | 
6 | COc1ccc(NC(=S)NNC(=O)CN2C(=O)NC(c3ccccc3)(c3ccccc3)C2=O)cc1 | 16.67 | 80 | 4 | 
7 | O=C(CN1C(=O)NC(c2ccccc2)(c2ccccc2)C1=O)NNC(=S)Nc1ccc(Cl)cc1 |  | 0 | 5.4 | 
8 | O=C1NC(c2ccccc2)(c2ccccc2)C(=O)N1Cc1nnc(S)o1 | 40 | 80 | 5.5 | 
9 | O=C(CN1C(=O)NC(c2ccccc2)(c2ccccc2)C1=O)NNC(=S)Nc1ccccc1 | 0 | 50 | 8.4 | 6.143
10 | Cc1ccc(-n2c(S)nnc2CN2C(=O)NC(c3ccccc3)(c3ccccc3)C2=O)cc1 |  | 20 | 6.6 | 
11 | CCNc1nnc(CN2C(=O)NC(c3ccccc3)(c3ccccc3)C2=O)s1 |  | 60 | 5 | 
12 | O=C1NC(c2ccccc2)(c2ccccc2)C(=O)N1Cc1nnc(Nc2ccccc2)s1 |  | 60 | 5 | 
13 | CCn1c(S)nnc1CN1C(=O)NC(c2ccccc2)(c2ccccc2)C1=O |  | 40 | 5.8 | 
14 | O=C1NC(c2ccccc2)(c2ccccc2)C(=O)N1Cc1nnc(Nc2ccc(Cl)cc2)s1 |  | 0 | 4.25 | 
15 | Cc1ccc(Nc2nnc(CN3C(=O)NC(c4ccccc4)(c4ccccc4)C3=O)s2)cc1 |  | 40 | 5.2 | 
16 | Cc1ccc(NC(=S)NNC(=O)CN2C(=O)NC(c3ccccc3)(c3ccccc3)C2=O)cc1 |  | 60 | 5.8 | 
17 | COc1ccc(Nc2nnc(CN3C(=O)NC(c4ccccc4)(c4ccccc4)C3=O)s2)cc1 |  | 20 | 4 | 
